Experimental data reported in ChEMBL document CHEMBL3272331, “Diacridines, bifunctional intercalators. Chemistry and antitumor activity” (J Med Chem, 1978).

Assays:
P388 [1] = experiment: Growth inhibition of mouse P388 cells by in vitro assay; assay type: functional, cell-based; conditions: read-out: I50
In short: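 P-388 murine leukemia cells kept in suspension culture were incubated with a range of diacridine concentrations. The concentration that reduced the rate of cell growth by 50% was taken as the I50.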

Mus musculus = experiment: Toxicity in mouse P388 cells allografted BDF/1 mouse consecutively administered on day 1 to day 9 post challenge measured on day 5; assay type: organism-based
P388 [2] = experiment: Antitumor activity against mouse P388 cells allografted in BDF/1 mouse assessed as increase in life span at optimal dose consecutively administered on day 1 to day 9 post challenge relative to control; assay type: functional
In short: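 P-388 tumour passaged as ascites in DBA/2 mice; 1×10^6 ascites cells given ip to BDF/1 mice on day 0. Drug given daily for 9 consecutive days from day 1 to groups of six mice at 20, 10, 5, 2.5, 1.25 and 0.625 mg/kg/day. Day of death recorded; % ILS calculated from treated vs control life spans; dose giving optimal % ILS reported.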

SMILES	IC50 (P388 [1]) [nM]	LD10 (Mus musculus) [mg/kg/day]	ILS (P388 [2]) [%]
COc1ccc2c(NCCCCCCNc3c4ccccc4nc4cc(OC)ccc34)c3ccccc3nc2c1	240	9.5	71
c1ccc2c(NCCCCCCCNc3c4ccccc4nc4ccccc34)c3ccccc3nc2c1	320	12.5	67
c1ccc2c(NCCCCCNc3c4ccccc4nc4ccccc34)c3ccccc3nc2c1	–	12.5	36
c1ccc2c(NCCCCCCCCCCCCNc3c4ccccc4nc4ccccc34)c3ccccc3nc2c1	320	6.5	10
CCc1cccc2c(NCCNc3c4ccccc4nc4c(CC)cccc34)c3ccccc3nc12	–	16	20
CCc1cccc2c(NCCCCNc3c4ccccc4nc4c(CC)cccc34)c3ccccc3nc12	–	7.4	10
Cl.Nc1ccc2c(NCCCCCCNc3c4ccccc4nc4cc(N)ccc34)c3ccccc3nc2c1	210	> 20	47
CCc1cccc2c(NCCCCCCNc3c4ccccc4nc4c(CC)cccc34)c3ccccc3nc12	230	16	43
O=[N+]([O-])c1ccc2c(NCCCCCCNc3c4ccccc4nc4cc([N+](=O)[O-])ccc34)c3ccccc3nc2c1	480	> 20	37
COc1ccc2nc3ccccc3c(NCCCCCCNc3c4ccccc4nc4ccc(OC)cc34)c2c1	320	8.6	25
CCCOc1ccc2c(NCCCCCCNc3c4ccccc4nc4cc(OCCC)ccc34)c3ccccc3nc2c1	320	6.8	37
COc1cccc2c(NCCCCCCNc3c4ccccc4nc4c(OC)cccc34)c3ccccc3nc12	190	12.5	62
CCCCOc1cccc2c(NCCCCCCNc3c4ccccc4nc4c(OCCCC)cccc34)c3ccccc3nc12	360	6.5	7
CCc1cccc2c(NCCCCCCCCNc3c4ccccc4nc4c(CC)cccc34)c3ccccc3nc12	230	12	42
COc1ccc2nc3ccccc3c(NCCCCCCCCNc3c4ccccc4nc4ccc(OC)cc34)c2c1	190	6	30
COc1ccc2c(NCCCCCCCCNc3c4ccccc4nc4cc(OC)ccc34)c3ccccc3nc2c1	–	10.5	84
COc1cccc2c(NCCCCCCCCNc3c4ccccc4nc4c(OC)cccc34)c3ccccc3nc12	290	13.5	89
COc1ccc2c(NCCCCCCCCNc3c4ccc(OC)cc4nc4c(OC)cccc34)c3cccc(OC)c3nc2c1	420	13	66
COc1ccc2c(NCCCCCCCCNc3c4ccc(OC)cc4nc4ccc(Cl)cc34)c3cc(Cl)ccc3nc2c1	160	7	18
COc1ccc2c(NCCCCCCCCNc3c4ccc(Cl)cc4nc4cc(OC)ccc34)c3ccc(Cl)cc3nc2c1.Cl	–	> 20	17
CCOc1cccc2c(NCCCCCCCCNc3c4ccccc4nc4c(OCC)cccc34)c3ccccc3nc12	–	13.5	76
CCCOc1ccc2c(NCCCCCCCCNc3c4ccccc4nc4cc(OCCC)ccc34)c3ccccc3nc2c1	210	5.5	63
Cl.Nc1ccc2c(NCCCCCCCCNc3c4ccccc4nc4cc(N)ccc34)c3ccccc3nc2c1	–	> 20	58
O=[N+]([O-])c1ccc2c(NCCCCCCCCNc3c4ccccc4nc4cc([N+](=O)[O-])ccc34)c3ccccc3nc2c1	330	> 20	45
COc1ccc2c(NCCCCCCCCNc3c4ccc(OC)cc4nc4cc([N+](=O)[O-])ccc34)c3ccc([N+](=O)[O-])cc3nc2c1	–	> 20	21

SMILES	IC50 (P388 [1]) [nM]	LD10 (Mus musculus) [mg/kg/day]	ILS (P388 [2]) [%]
Clc1ccc2c(NCCCCCCCCNc3c4ccccc4nc4cc(Cl)ccc34)c3ccccc3nc2c1	230	> 20	29
Brc1ccc2c(NCCCCCCCCNc3c4ccccc4nc4cc(Br)ccc34)c3ccccc3nc2c1	210	> 20	9
CSc1ccc2c(NCCCCCCCCNc3c4ccccc4nc4cc(SC)ccc34)c3ccccc3nc2c1.Cl	370	8	27
CSc1cccc2c(NCCCCCCCCNc3c4ccccc4nc4c(SC)cccc34)c3ccccc3nc12	860	> 20	13
CCCCOc1cccc2c(NCCCCCCCCNc3c4ccccc4nc4c(OCCCC)cccc34)c3ccccc3nc12	190	7.6	7
CCc1cccc2c(NCCCCCCCCCCNc3c4ccccc4nc4c(CC)cccc34)c3ccccc3nc12	150	13	33
c1ccc2c(NCCCCCCCCCCNc3c4ccccc4nc4ncccc34)c3cccnc3nc2c1	–	–	22
c1ccc2c(NCCCCCCCCCCCCNc3c4ccccc4nc4ncccc34)c3cccnc3nc2c1	–	–	10
COc1ccc2c(NCCNc3c4ccccc4nc4cc(OC)ccc34)c3ccccc3nc2c1.Cl	–	7.2	0
CCCCOc1cccc2c(NCCNc3c4ccccc4nc4c(OCCCC)cccc34)c3ccccc3nc12	–	12.5	9
COc1ccc2c(NCCCCNc3c4ccccc4nc4cc(OC)ccc34)c3ccccc3nc2c1.Cl	–	> 20	10
CCCOc1cccc2c(NCCCCNc3c4ccccc4nc4c(OCCC)cccc34)c3ccccc3nc12.Cl	–	9.8	9
Cl.Nc1ccc2nc3ccccc3c(NCCCCCCCCNc3c4ccccc4nc4ccc(N)cc34)c2c1	–	> 20	60
Cc1ccc2c(NCCCCCCCCNc3c4ccccc4nc4cc(C)ccc34)c3ccccc3nc2c1.Cl	–	7.3	59
Cc1ccc2c(NCCCCCCCCNc3c4ccccc4nc4c(C)c(C)ccc34)c3ccccc3nc2c1C.Cl	–	8	60
COc1ccc(C)c2c(NCCCCCCCCNc3c4ccccc4nc4c(OC)ccc(C)c34)c3ccccc3nc12.Cl	–	12.5	20
COc1cccc2c(NCCCCCCCCNc3c4ccc([N+](=O)[O-])cc4nc4c(OC)cccc34)c3ccc([N+](=O)[O-])cc3nc12.Cl	–	> 20	86
COc1ccc2c(NCCCCCCCCCCNc3c4ccccc4nc4cc(OC)ccc34)c3ccccc3nc2c1.Cl	–	8	55
COc1ccc2nc3cc(Cl)ccc3c(NCCCCCCCCNc3c4ccc(Cl)cc4nc4ccc(OC)cc34)c2c1	–	> 20	9
c1ccc2c(NCCCCCCNc3c4ccccc4nc4ccccc34)c3ccccc3nc2c1	380	9	54
c1ccc2c(NCCCCNc3c4ccccc4nc4ccccc34)c3ccccc3nc2c1	2710	11	13
c1ccc2c(NCCCCCCCCCCNc3c4ccccc4nc4ccccc34)c3ccccc3nc2c1	380	7	33
c1ccc2c(NCCCCCCCCNc3c4ccccc4nc4ccccc34)c3ccccc3nc2c1	320	13.5	60
c1ccc2c(NCCNc3c4ccccc4nc4ccccc34)c3ccccc3nc2c1	1420	4.3	7
